Laboratory results published in PMC3409840 (ACS medicinal chemistry letters, 2012).

Columns and labels:
[1] = Solubility under the NF-κB reporter assay conditions; assay type: physicochemical; settings: 50 µM screen
DU-145 = experiment: Cellular cytotoxicity by Alamar Blue staining, DU-145; assay type: cell-based, human; settings: for IC50 against DU-145 relative to reported IC50 of cryptocaryone: fold higher than cryptocaryone
p65 [2] = experiment: Western blot of p65 in nuclear lysate of NF-κB-induced DU-145 cells; assay type: cell-based, human
Method in brief: (§1)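 Cells were dosed with test compound at 100 μM or 25 μM, or with DMSO vehicle, and the NF-κB pathway was then induced with TNF-α. Controls were noninduced and TNF-α-induced cells, both given vehicle.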

p65 [3] = experiment: Western blot of p65 in nuclear lysate of NF-κB-induced CCRF-CEM cells; assay type: cell-based, human
Method in brief: as §1

IL-8 = experiment: Secreted IL-8 protein by ELISA in TNF-α-induced DU-145 cells; assay type: cell-based, human
Method in brief: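 DU-145 cells dosed with DMSO vehicle or test compound (100 μM and 33 μM), followed by TNF-α induction of the NF-κB pathway. Non-induced and induced vehicle controls were included. Secreted IL-8 protein in the cell medium was quantified by ELISA.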

[4] = NMR-based thiol reactivity assay with cysteamine; settings: two molar equivalents of cysteamine, DMSO-d6/D2O PBS, 1H NMR
NF-κB = NF-κB luciferase reporter assay in A549 cells induced with TNF-α; assay type: cell-based, human
Method in brief: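 A549 lung cancer cells carrying a stably transfected luciferase reporter behind six consensus NF-κB binding-site repeats. Cells induced with TNF-α and treated with test compound at 100, 50 and 10 μM (preliminary screen at 50 μM). Non-induced and TNF-α-induced wells serve as controls. Read-out is luciferase signal. Cell viability was checked in parallel under identical conditions.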

IL-8 mRNA = experiment: Semi-quantitative RT-PCR of IL-8 mRNA in TNF-α-induced DU-145 cells; assay type: cell-based, human; settings: 33 µM, lowest concentration tested
Method in brief: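 DU-145 cells given DMSO vehicle or test compound (100 μM and 33 μM), then induced with TNF-α, alongside non-induced and induced controls. IL-8 mRNA was assessed by semiquantitative (traditional) RT-PCR, with GAPDH mRNA amplified as the reference transcript.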

CCRF-CEM = experiment: Cellular cytotoxicity by Alamar Blue staining, CCRF-CEM; assay type: cell-based, human; settings: 48-hr cytotoxicity assay, mean ± SD
Vero = experiment: Cellular cytotoxicity by Alamar Blue staining, Vero; assay type: cell-based, African green monkey; settings: mean ± SD
RWPE-1 = experiment: Cellular cytotoxicity by Alamar Blue staining, RWPE-1; assay type: cell-based, human; settings: mean ± SD
IκBα = settings: 16 µM; cited from earlier work

CO[C@@]12C=C(Br)C(=O)C[C@@H]1/C(=C(/OC(C)=O)c1ccccc1)CC2 (racemic) [Compound 4]
solubility under the assay conditions [1]: poorly soluble under the assay conditions

CC(=O)O/C(=C1\CO[C@]2(C)C=CC(=O)C[C@H]12)c1ccccc1 (racemic) [Compound 10]
IC50 against DU-145 relative to reported IC50 of cryptocaryone (DU-145): approximately 15 fold
inhibition of nuclear translocation of p65 (p65 [2]; 25 µM): Partial inhibition of p65 nuclear translocation
inhibition of nuclear translocation of p65 (p65 [2]; 100 µM): completely inhibited nuclear translocation of p65
inhibition of nuclear translocation of p65 (p65 [3]; 25 µM): Partial inhibition of p65 nuclear translocation
inhibition of nuclear translocation of p65 (p65 [3]; 100 µM): completely inhibited nuclear translocation of p65
secreted IL-8 levels (IL-8; 33 µM): 3,480 pg/mL
time to disappearance of vinyl proton doublets after cysteamine addition [4]: ≤ 5 min

CC(=O)O/C(C)=C1\CO[C@]2(c3ccccc3)C=CC(=O)C[C@H]12 (racemic) [Compound 11]
enhancement in potency compared with racemic 11 (NF-κB; 50 µM): 2 fold
IC50 against DU-145 relative to reported IC50 of cryptocaryone (DU-145): approximately 15 fold
inhibition of nuclear translocation of p65 (p65 [2]; 25 µM): Partial inhibition of p65 nuclear translocation
inhibition of nuclear translocation of p65 (p65 [2]; 100 µM): completely inhibited nuclear translocation of p65
inhibition of nuclear translocation of p65 (p65 [3]; 25 µM): Partial inhibition of p65 nuclear translocation
inhibition of nuclear translocation of p65 (p65 [3]; 100 µM): completely inhibited nuclear translocation of p65
secreted IL-8 levels (IL-8; 33 µM): 2,970 pg/mL
effect on IL-8 protein levels (in words) (IL-8; highest concentration tested (100 µM)): depleted IL-8 protein levels to nearly undetectable levels
IL-8 mRNA production (in words) (IL-8 mRNA): visibly lower levels than that of 10

CC(=O)O/C(=C1\CO[C@]2(C)CCC(=O)C[C@H]12)c1ccccc1 (racemic) [Compound 12]
decrease in potency compared to 11 (NF-κB; 100 µM): ~ 4 fold
reduction of NF-κB activity (NF-κB; 100 µM, highest concentration tested): 24%
IC50 CCRF-CEM (CCRF-CEM): no appreciable toxicity
IC50 DU-145 (DU-145; 48-hr cytotoxicity assay, Alamar Blue, mean ± SD): no appreciable toxicity
IC50 Vero (Vero): no appreciable toxicity
IC50 RWPE-1 (RWPE-1): no appreciable toxicity
secreted IL-8 levels (IL-8; 100 µM): 4,900 pg/mL

O=C1C[C@@H]2/C(=C(O)\C=C\c3ccccc3)C(=O)C=C[C@@H]2O1 [cryptocaryone]
inhibition of IκBα degradation (in words) (IκBα): inhibit the degradation of IκBα
